# Laboratory results: ChEMBL document CHEMBL3994666 (ACS Med Chem Lett, 2017)
# Calls of active or inactive are those of the source. The calls are words filed in the database; no cut-off is given here.
# Columns and labels:
# [1] = molecular target: T1, Proteasome subunit beta type-9 (Homo sapiens, UniProt P28065); assay: Inhibition of LMP2 in human MOLT4 cell lysate after 1 hr by ELISA
# T1 sequence (P28065 whole entry): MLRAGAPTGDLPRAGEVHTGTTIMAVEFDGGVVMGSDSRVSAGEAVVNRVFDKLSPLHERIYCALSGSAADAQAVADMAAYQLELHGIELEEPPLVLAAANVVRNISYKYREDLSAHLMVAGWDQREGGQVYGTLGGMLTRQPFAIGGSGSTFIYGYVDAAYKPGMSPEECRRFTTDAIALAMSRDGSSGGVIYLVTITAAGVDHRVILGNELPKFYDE
# In short: (§1)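 ProCISE subunit-specific ELISA of proteasome catalytic active sites in cell lysate. Values are mean ± SD, n ≥ 2.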
# [2] = molecular target: T2, Proteasome subunit beta type-8 (Homo sapiens, UniProt P28062); assay: Inhibition of LMP7 in human MOLT4 cell lysate after 1 hr by ELISA; in short: as §1
# T2 sequence (P28062 whole entry): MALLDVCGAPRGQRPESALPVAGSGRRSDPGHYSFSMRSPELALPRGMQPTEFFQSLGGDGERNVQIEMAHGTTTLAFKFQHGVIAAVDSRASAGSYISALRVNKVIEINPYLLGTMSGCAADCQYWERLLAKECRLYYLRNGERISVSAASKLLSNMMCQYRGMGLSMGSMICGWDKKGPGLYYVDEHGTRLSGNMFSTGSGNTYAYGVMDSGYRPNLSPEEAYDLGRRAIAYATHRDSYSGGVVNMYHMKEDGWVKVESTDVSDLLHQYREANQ
# [3] = molecular target: T3, Proteasome Macropain subunit MB1 (Homo sapiens, UniProt P28074); assay: Inhibition of proteasome beta5 in human MOLT4 cell lysate after 1 hr by ELISA; in short: as §1
# T3 sequence (P28074 whole entry): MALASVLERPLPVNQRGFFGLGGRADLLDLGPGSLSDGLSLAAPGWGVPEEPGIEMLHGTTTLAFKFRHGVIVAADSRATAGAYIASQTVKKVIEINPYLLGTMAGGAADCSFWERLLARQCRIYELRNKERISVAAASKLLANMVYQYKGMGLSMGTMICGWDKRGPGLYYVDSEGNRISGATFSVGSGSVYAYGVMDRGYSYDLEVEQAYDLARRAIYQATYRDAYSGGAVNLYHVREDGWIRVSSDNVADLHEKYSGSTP
# [4] = molecular target: T4, Proteasome subunit beta type-10 (Homo sapiens, UniProt P40306); assay: Inhibition of MECL1 in human MOLT4 cell lysate after 1 hr by ELISA
# T4 sequence (P40306 whole entry): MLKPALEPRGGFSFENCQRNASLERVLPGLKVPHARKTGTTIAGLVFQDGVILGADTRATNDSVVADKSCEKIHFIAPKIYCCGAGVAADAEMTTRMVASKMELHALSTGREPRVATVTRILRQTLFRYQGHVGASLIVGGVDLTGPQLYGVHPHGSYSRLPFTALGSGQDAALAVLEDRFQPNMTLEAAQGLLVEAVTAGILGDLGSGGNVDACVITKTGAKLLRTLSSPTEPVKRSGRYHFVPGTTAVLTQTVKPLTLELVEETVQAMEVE
# [5] = Stability in Balb/c mouse liver S9 fraction assessed as compound remaining at 1 uM incubated for 90 mins in absence of NADPH by LC-MS/MS analysis; type: ADME, tissue-based; details: read-out: Stability
# In short: (§2)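 Compound incubated with liver S9 fraction for 90 min without NADPH. Values are mean ± SD, n ≥ 3.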
# [6] = Stability in Sprague-Dawley rat liver S9 fraction assessed as compound remaining at 1 uM incubated for 90 mins in absence of NADPH by LC-MS/MS analysis; type: ADME, tissue-based; details: read-out: Stability; in short: as §2
# [7] = Stability in human liver S9 fraction assessed as compound remaining at 1 uM incubated for 90 mins in absence of NADPH by LC-MS/MS analysis; type: ADME, tissue-based; details: read-out: Stability; in short: as §2
# [8] = Solubility of the compound in phosphate buffer at pH 7.2 at 10 mg/ml after 24 hrs by UV-HPLC method; type: physicochemical
# In short: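 Solubility measured at pH 7.2. Values are mean ± SD, n = 2.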
# Mus musculus [9] = assay: In vivo inhibition of LMP2 in Balb/c mouse assessed as residual activity in blood at 1 mg/kg, iv administered as single bolus dose using PEG300/WFI formulation after 1 hr by ELISA relative to control; type: functional
# In short: (§3)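 Mice dosed intravenously at nominal doses. Blood collected 1 h later and proteasome active-site activity (LMP2, LMP7, β5) measured by ProCISE subunit-specific ELISA. Expressed as % activity remaining relative to control.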
# Mus musculus [10] = assay: In vivo inhibition of LMP7 in Balb/c mouse assessed as residual activity in blood at 1 mg/kg, iv administered as single bolus dose using PEG300/WFI formulation after 1 hr by ELISA relative to control; type: functional; in short: as §3
# Mus musculus [11] = assay: In vivo inhibition of proteasome beta5 in Balb/c mouse assessed as residual activity in blood at 1 mg/kg, iv administered as single bolus dose using PEG300/WFI formulation after 1 hr by ELISA relative to control; type: functional; in short: as §3
# PBMC [12] = assay: Anti-inflammatory activity in human PBMC assessed as inhibition of LPS-induced IL-12/23 p40 production pretreated for 1 hr followed by LPS stimulation measured after 20 hrs; type: functional, cell-based
# PBMC [13] = assay: Anti-inflammatory activity in human PBMC assessed as inhibition of LPS-induced TNF-alpha production pretreated for 1 hr followed by LPS stimulation measured after 20 hrs; type: functional, cell-based
# PBMC [14] = assay: Anti-inflammatory activity in human PBMC assessed as inhibition of LPS-induced IL-6 production pretreated for 1 hr followed by LPS stimulation measured after 20 hrs; type: functional, cell-based
# PBMC [15] = assay: Anti-inflammatory activity in human PBMC assessed as inhibition of LPS-induced GMCSF production pretreated for 1 hr followed by LPS stimulation measured after 20 hrs; type: functional, cell-based
# PBMC [16] = assay: Anti-inflammatory activity in human PBMC assessed as inhibition of LPS-induced IL-8 production pretreated for 1 hr followed by LPS stimulation measured after 20 hrs; type: functional, cell-based
# PBMC [17] = assay: Anti-inflammatory activity in human PBMC assessed as inhibition of LPS-induced Il-1b production pretreated for 1 hr followed by LPS stimulation measured after 20 hrs; type: functional, cell-based
# PBMC [18] = assay: Cytotoxicity against human PBMC assessed as decrease in cell viability by CellTiter-Glo assay; type: cell-based
# In short: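 PBMC viability read out with CellTiter-Glo. IC50 derived from the viability signal.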
# Mus musculus [19] = assay: In vivo inhibition of LMP2 in Balb/c mouse assessed as residual activity in blood at 1 mg/kg, iv administered as single bolus dose using 10% EtOH/25% PEG300 formulation after 1 hr by ELISA relative to control; type: functional; in short: as §3
# Mus musculus [20] = assay: In vivo inhibition of LMP7 in Balb/c mouse assessed as residual activity in blood at 1 mg/kg, iv administered as single bolus dose using 10% EtOH/25% PEG300 formulation after 1 hr by ELISA relative to control; type: functional; in short: as §3
# Mus musculus [21] = assay: In vivo inhibition of proteasome beta5 in Balb/c mouse assessed as residual activity in blood at 1 mg/kg, iv administered as single bolus dose using 10% EtOH/25% PEG300 formulation after 1 hr by ELISA relative to control; type: functional; in short: as §3
# Mus musculus [22] = assay: In vivo inhibition of LMP2 in Balb/c mouse kidney at >1 mg/kg, iv administered as single bolus dose using 10% EtOH/25% PEG300 formulation after 1 hr by ELISA relative to control; type: functional
# Mus musculus [23] = assay: In vivo inhibition of LMP2 in Balb/c mouse heart at >1 mg/kg, iv administered as single bolus dose using 10% EtOH/25% PEG300 formulation after 1 hr by ELISA relative to control; type: functional
# Mus musculus [24] = assay: In vivo inhibition of LMP2 in Balb/c mouse liver at >1 mg/kg, iv administered as single bolus dose using 10% EtOH/25% PEG300 formulation after 1 hr by ELISA relative to control; type: functional
# Mus musculus [25] = assay: In vivo inhibition of LMP2 in Balb/c mouse brain at >1 mg/kg, iv administered as single bolus dose using 10% EtOH/25% PEG300 formulation after 1 hr by ELISA; type: functional, organism-based
# Mus musculus [26] = assay: In vivo inhibition of LMP2 in Balb/c mouse assessed as residual activity in blood at 2 mg/kg, iv administered as single bolus dose using 10% EtOH/25% PEG300 formulation after 1 hr by ELISA relative to control; type: functional; in short: as §3
# Mus musculus [27] = assay: In vivo inhibition of LMP7 in Balb/c mouse assessed as residual activity in blood at 2 mg/kg, iv administered as single bolus dose using 10% EtOH/25% PEG300 formulation after 1 hr by ELISA relative to control; type: functional; in short: as §3
# Mus musculus [28] = assay: In vivo inhibition of proteasome beta5 in Balb/c mouse assessed as residual activity in blood at 2 mg/kg, iv administered as single bolus dose using 10% EtOH/25% PEG300 formulation after 1 hr by ELISA relative to control; type: functional; in short: as §3
Structure (SMILES),IC50 [1],IC50 [2],IC50 [3],IC50 [4],"remaining at 1.5 h, 1 µM [5]","remaining at 1.5 h, 1 µM [6]","remaining at 1.5 h, 1 µM [7]",solubility at 24 h [8],IC50 (PBMC [12]),IC50 (PBMC [13]),IC50 (PBMC [14]),IC50 (PBMC [15]),IC50 (PBMC [16]),IC50 (PBMC [17]),IC50 (PBMC [18]),also measured
C[C@H](NC(=O)c1cccc(=O)[nH]1)C(=O)N[C@@H](Cc1ccccc1)C(=O)[C@@]1(C)CO1,0.112 µM,44.6 µM,42.5 µM,> 250 µM,85.1%,58.8%,25.3%,7.52 mg/mL,,,,,,,,
COc1ccc(C[C@H](NC(=O)[C@H](C)NC(=O)CN2CCOCC2)C(=O)N[C@@H](Cc2ccccc2)C(=O)[C@@]2(C)CO2)cc1,,,,,106%,23.3%,8.6%,0.461 mg/mL,0.12 µM,0.56 µM,0.24 µM,0.22 µM,1.11 µM,1.47 µM,3.4 µM,Activity (Mus musculus [9]): 95%; Activity (Mus musculus [10]): 65.3%; Activity (Mus musculus [11]): 99.8%
C[C@]1(C(=O)[C@H](Cc2ccccc2)NC(=O)[C@H](CO)NC(=O)c2cccc(=O)[nH]2)CO1,0.051 µM,4.27 µM,6.89 µM,> 250 µM,90.9%,92.3%,81.5%,6.64 mg/mL,> 9.7 µM,> 25 µM,> 19.2 µM,> 25 µM,> 25 µM,> 25 µM,> 25 µM,Activity (Mus musculus [19]): 31.1%; Activity (Mus musculus [20]): 102.5%; Activity (Mus musculus [21]): 101.7%; inhibition (INH) (Mus musculus [22]): >50%; inhibition (INH) (Mus musculus [23]): >50%; inhibition (INH) (Mus musculus [24]): >50%; inhibition (Mus musculus [25]): inactive
COc1ccc(C[C@H](NC(=O)c2cccc(=O)[nH]2)C(=O)N[C@@H](Cc2ccccc2)C(=O)[C@@]2(C)CO2)cc1,0.14 µM,4.81 µM,18.2 µM,> 250 µM,0.4%,8%,1.1%,0.166 mg/mL,> 5.6 µM,> 25 µM,> 15.8 µM,> 25 µM,> 25 µM,> 25 µM,> 25 µM,Activity (Mus musculus [26]): 83%; Activity (Mus musculus [27]): 98.3%; Activity (Mus musculus [28]): 90.7%
